According to ChEMBL document CHEMBL1144630, “Indole derivatives as potent inhibitors of 5-lipoxygenase: design, synthesis, biological evaluation, and molecular modeling” (Bioorg Med Chem Lett, 2007):

Tests used:
[1] = target: T1, Polyunsaturated fatty acid 5-lipoxygenase (Rattus norvegicus) (UniProt P12527); conditions: at 5 µM
T1 sequence (whole entry): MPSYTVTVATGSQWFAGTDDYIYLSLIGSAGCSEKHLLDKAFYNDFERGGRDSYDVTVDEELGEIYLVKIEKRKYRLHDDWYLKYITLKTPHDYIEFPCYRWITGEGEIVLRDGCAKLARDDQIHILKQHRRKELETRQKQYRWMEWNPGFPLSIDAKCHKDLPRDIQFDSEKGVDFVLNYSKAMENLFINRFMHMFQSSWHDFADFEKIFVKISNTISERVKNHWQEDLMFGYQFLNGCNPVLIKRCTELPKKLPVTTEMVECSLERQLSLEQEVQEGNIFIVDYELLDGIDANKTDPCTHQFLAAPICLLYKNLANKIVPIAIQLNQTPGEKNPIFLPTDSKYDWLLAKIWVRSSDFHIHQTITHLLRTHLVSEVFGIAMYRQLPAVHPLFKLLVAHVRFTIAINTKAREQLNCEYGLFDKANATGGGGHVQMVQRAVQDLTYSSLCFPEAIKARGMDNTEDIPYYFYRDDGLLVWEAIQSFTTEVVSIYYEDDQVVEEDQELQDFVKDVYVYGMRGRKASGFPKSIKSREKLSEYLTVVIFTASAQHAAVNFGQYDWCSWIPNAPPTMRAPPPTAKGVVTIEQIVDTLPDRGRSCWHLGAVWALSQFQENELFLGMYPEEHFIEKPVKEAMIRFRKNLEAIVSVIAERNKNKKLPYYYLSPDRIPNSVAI

[2] = target: T2, Polyunsaturated fatty acid 5-lipoxygenase (Rattus norvegicus, UniProt P12527); test: Inhibition of 5-LOX in rat peritoneal leukocytes; format: cell-based
T2 sequence (P12527 whole entry): T1 sequence (whole entry)
How it was run: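 Cell-based 5-LOX assay in rat peritoneal leukocytes, quantified with a commercial kit. Selected compounds went on to concentration–response testing to derive IC50. Values are means of three determinations, each within 10% of the mean.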

inhibition [1] [%]	IC50 [2] [nM]	SMILES
25.8	74000	O=C(CCCc1cn(Cc2ccccc2)c2ccccc12)N1CCOCC1
72.9	3160	COc1ccc2[nH]c(C)c(CCCC(=O)N3CCOCC3)c2c1
15.9		O=C(Cc1c[nH]c2ccccc12)N1CCOCC1
81.9	870	O=C(Cc1cn(Cc2ccc(Cl)c(Cl)c2)c2ccccc12)N1CCOCC1
95.4	850	O=C(CCCc1cn(Cc2ccccc2)c2ccccc12)N1CCNCC1
86.9		CC(c1cc2ccccc2s1)N(O)C(N)=O (stereo not drawn)
23.4		O=C(CCc1cn(C(=O)c2ccccc2)c2ccccc12)N1CCOCC1
34.6		Cc1ccc(Cn2cc(CC(=O)N3CCOCC3)c3ccccc32)cc1
38.2		CC(C)(C)OC(=O)N1CCN(C(=O)CCCc2cn(Cc3ccccc3)c3ccccc23)CC1
38.5		O=C(CCc1cn(Cc2ccc(Cl)c(Cl)c2)c2ccccc12)N1CCOCC1
41.4		O=C(Cc1cn(Cc2ccccc2)c2ccccc12)N1CCOCC1
31.8		COC1(c2cc(F)cc(OCCc3cn(Cc4ccccc4)c4ccccc34)c2)CCOCC1
80.2	950	Cc1c(CCCC(=O)N2CCOCC2)c2cc(Cl)ccc2n1Cc1ccccc1
63.8	3170	O=C(CCc1cn(Cc2ccccc2)c2ccccc12)N1CCOCC1
33		O=C(CCc1c[nH]c2ccccc12)N1CCOCC1
54.2		COc1ccc2c(c1)c(CCCC(=O)N1CCOCC1)c(C)n2Cc1ccccc1
26		O=C(CCc1cn(C(=O)c2ccc(Cl)cc2)c2ccccc12)N1CCOCC1
26.7		O=C(CCCc1cn(Cc2ccc(Cl)c(Cl)c2)c2ccccc12)N1CCOCC1

inhibition [1] [%]	IC50 [2] [nM]	SMILES
51.5		COc1ccc2c(c1)c(CCCC(=O)N1CCN(C(=O)OC(C)(C)C)CC1)c(C)n2Cc1ccccc1
64.2	2380	COC1(c2cc(F)cc(OCCc3c[nH]c4ccccc34)c2)CCOCC1
55.2		Cc1ccc(Cn2cc(CCC(=O)N3CCOCC3)c3ccccc32)cc1
26.4		COc1ccc2c(c1)c(CCCC(=O)N1CCOCC1)c(C)n2Cc1ccc(C)cc1
62.3	2060	O=C(CCCc1c[nH]c2ccccc12)N1CCOCC1
21		O=C(Cc1cn(C(=O)c2ccccc2)c2ccccc12)N1CCOCC1
37.9		Cc1c(CCCC(=O)N2CCOCC2)c2cc(Cl)ccc2n1Cc1ccc(Cl)cc1
33.9		Cc1ccc(Cn2cc(CCCC(=O)N3CCOCC3)c3ccccc32)cc1
58.2		O=C(CCCc1cn(C(=O)c2ccccc2)c2ccccc12)N1CCOCC1
41.6		c1ccc(Cn2cc(CCCCN3CCOCC3)c3ccccc32)cc1
23.9		CS(=O)(=O)N1CCN(C(=O)CCCc2cn(Cc3ccccc3)c3ccccc23)CC1
32.4		O=C(CCCc1cn(C(=O)c2ccc(Cl)cc2)c2ccccc12)N1CCOCC1
71.3	1330	Cc1[nH]c2ccc(Cl)cc2c1CCCC(=O)N1CCOCC1
46.5		COc1ccc2c(c1)c(CCCOc1cc(F)cc(C3(OC)CCOCC3)c1)c(C)n2Cc1ccccc1
71.2		COc1ccc2[nH]c(C)c(CCCC(=O)N3CCN(C(=O)OC(C)(C)C)CC3)c2c1
22.4		O=C(Cc1cn(C(=O)c2ccc(Cl)cc2)c2ccccc12)N1CCOCC1
64.6		COc1ccc2c(c1)c(CCCC(=O)N1CCNCC1)c(C)n2Cc1ccccc1
84.1	740	CC(C)(C)OC(=O)N1CCN(C(=O)CCCc2c[nH]c3ccccc23)CC1

SMILES	inhibition [1] [%]	IC50 [2] [nM]
COc1ccc2c(c1)c(CCCC(=O)N1CCOCC1)c(C)n2C(=O)c1ccc(Cl)cc1	70.2	2250
